The results in this text go back to ChEMBL document CHEMBL2375357, “Design, synthesis and cytotoxicity of cell death mechanism of rotundic acid derivatives” (Bioorg Med Chem Lett, 2013).

Common to all, as to type: functional, cell-based
For one assay, the system named is A-375. As to the kind of experiment: Cytotoxicity against human A375 cells after 24 hrs by MTT assay. To be noted: A-375, 24 h. The essentials:
(§1)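 MTT antiproliferative assay on human tumour lines A-375 (melanoma), SPC-A1 (lung adenocarcinoma), HeLa (cervical), HepG2 (hepatoma) and NCI-H446 (small cell lung cancer). Parent rotundic acid run alongside as positive control. IC50 given as mean ± SD, n = 3, each experiment repeated at least three times. Values above 100 μM reported as >100.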

A short description of assay [1]: Cytotoxicity against human SPC-A1 cells after 24 hrs by MTT assay. To be noted: SPCA1, 24 h. The essentials: as §1
(Tetrazolium dyes change colour on reduction, which living cells bring about.)

For a further assay, the system named is HepG2. The assay is described as follows: Cytotoxicity against human HepG2 cells after 24 hrs by MTT assay. The following applies: HepG2, 24 h. The essentials: as §1
The next assay relates to NCI-H446. As to the kind of experiment: Cytotoxicity against human NCI-H446 cells after 24 hrs by MTT assay. The following applies: NCI-H446, 24 h. The essentials: as §1
For assay [2], the system named is HeLa. The assay is described as follows: Cytotoxicity against human HeLa cells after 24 hrs by MTT assay. The essentials:
as §1

In assay [3] the test system is HeLa. As to the kind of experiment: Induction of apoptosis in human HeLa cells assessed as increase in ratio of Bax to Bcl2 expression after 24 hrs by Western blot analysis. The essentials:
(§2)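 HeLa cells treated 24 h at 10, 20 and 40 μM. Cisplatin (10 μg/ml) served as positive-control treatment, with an untreated control group for comparison. Bax, Bcl-2, cytochrome C, caspase-3 and cleaved caspase-3 protein levels detected by western blot. Bax/Bcl-2 ratio derived from the band levels. Significance tested against the control group.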
Background: In western blotting, separated proteins are transferred to a membrane and probed.

In assay [4] the test system is HeLa. The assay is described as follows: Induction of apoptosis in human HeLa cells assessed as increase in Bax expression after 24 hrs by Western blot analysis. The essentials:
as §2

Assay [5] concerns HeLa. As to the kind of experiment: Induction of apoptosis in human HeLa cells assessed as decrease in Bcl2 expression after 24 hrs by Western blot analysis. The essentials:
as §2

Assay [6] concerns HeLa. As to the kind of experiment: Induction of apoptosis in human HeLa cells assessed as increase in caspase 3 expression at 10 to 40 uM after 24 hrs by Western blot analysis. The essentials:
as §2

Assay [7] deals with HeLa. As to the kind of experiment: Induction of apoptosis in human HeLa cells assessed as increase in cytochrome C expression after 24 hrs by Western blot analysis. The essentials: as §2
Assay [8] relates to HeLa. As to the kind of experiment: Induction of apoptosis in human HeLa cells assessed as increase in caspase 3 cleavage after 24 hrs by Western blot analysis. The essentials: as §2

Molecules are shown by their SMILES. The source made the active and inactive calls. No cut-off for these calls is given here.

For orientation: IC50 means the concentration at which inhibition is half-maximal. Read a high IC50 as weaker potency in that assay. For `C[C@@H]1CC[C@]2(C(=O)NCCO)CC[C@]3(C)C(=CC[C@@H]4[C@@]5(C)CC[C@H](O)[C@@](C)(CO)[C@@H]5CC[C@]43C)[C@@H]2[C@]1(C)O`, the IC50 was 21.4 µM in the assay with A-375; more than 100 µM in assay [1]; 45.6 µM in the assay on HepG2; 24.7 µM in the assay with NCI-H446; more than 100 µM in the assay with HeLa [2].

Turning to `CC(=O)OC[C@@]1(C)[C@@H]2CC[C@]3(C)[C@H](CC=C4[C@H]5[C@](C(=O)NCc6ccccc6)(CC[C@@H](C)[C@@]5(C)O)CC[C@]43C)[C@@]2(C)CC[C@@H]1OC(C)=O`, the IC50 with A-375 is 13.7 µM; in assay [1], 12.1 µM; in the assay on HepG2, 19.5 µM; in the assay with NCI-H446, 26.9 µM; in the assay on HeLa [2], 19.2 µM.

With `CC(=O)OC[C@@]1(C)[C@@H]2CC[C@]3(C)[C@H](CC=C4[C@H]5[C@](C(=O)Nc6ccccc6CO)(CC[C@@H](C)[C@@]5(C)O)CC[C@]43C)[C@@]2(C)CC[C@@H]1OC(C)=O`, the 50% inhibitory concentration (IC50) in the assay on A-375 was found to be 3.71 µM; in [1], 8.09 µM; in the assay on HepG2, 4.45 µM; with NCI-H446 it was 7.03 µM; in the assay with HeLa [2], 3.32 µM.

As to `C[C@@H]1CC[C@]2(C(=O)O)CC[C@]3(C)C(=CC[C@@H]4[C@@]5(C)CC[C@H](O)[C@@](C)(CO)[C@@H]5CC[C@]43C)[C@@H]2[C@]1(C)O` [ROTUNDIC ACID], the IC50 stood at 16.6 µM in the assay on A-375; 84 µM in assay [1]; 7.33 µM in the assay on HepG2; 11.4 µM with NCI-H446; 31.9 µM in the assay with HeLa [2].

For `CC(=O)OC[C@@]1(C)[C@@H]2CC[C@]3(C)[C@H](CC=C4[C@H]5[C@](C(=O)NC(C)CO)(CC[C@@H](C)[C@@]5(C)O)CC[C@]43C)[C@@]2(C)CC[C@@H]1OC(C)=O` (stereo partly specified), the IC50 is 4.77 µM with A-375; 12.9 µM in assay [1]; 7.3 µM with HepG2; 5.51 µM with NCI-H446; 11.3 µM in the assay with HeLa [2].

In the case of `CC(=O)OC[C@@]1(C)[C@@H]2CC[C@]3(C)[C@H](CC=C4[C@H]5[C@](C(=O)Nc6ccccc6)(CC[C@@H](C)[C@@]5(C)O)CC[C@]43C)[C@@]2(C)CC[C@@H]1OC(C)=O`, the half-inhibitory concentration (IC50) in the assay on A-375 turned out to be 17.7 µM; in assay [1], 16.2 µM; in the assay on HepG2, 22.2 µM; with NCI-H446, 24.8 µM; with HeLa [2] it was 15.8 µM.

For the molecule `C[C@@H]1CC[C@]2(C(=O)NCc3ccccc3)CC[C@]3(C)C(=CC[C@@H]4[C@@]5(C)CC[C@H](O)[C@@](C)(CO)[C@@H]5CC[C@]43C)[C@@H]2[C@]1(C)O`, the IC50 with A-375 is more than 100 µM; in assay [1], more than 100 µM; with HepG2, more than 100 µM; in the assay on NCI-H446 it was more than 100 µM; with HeLa [2] it was 28.1 µM.

Turning to `CC(=O)OC[C@@]1(C)[C@@H]2CC[C@]3(C)[C@H](CC=C4[C@H]5[C@](C(=O)NCCO)(CC[C@@H](C)[C@@]5(C)O)CC[C@]43C)[C@@]2(C)CC[C@@H]1OC(C)=O`, the Activity entry in the assay with HeLa [3], in the assay on HeLa [4], with HeLa [5] and in the assay with HeLa [8] was “Dose-dependent effect” in each case. For the same molecule, the outcome with HeLa [6] and with HeLa [7] was Active. For the same molecule, the IC50 in the assay on A-375 was found to be 5.49 µM; in assay [1], 3.61 µM; with HepG2, 4.4 µM; in the assay on NCI-H446, 6.67 µM; in the assay with HeLa [2] it was 2.83 µM.

As for `CC(=O)OC[C@@]1(C)[C@@H]2CC[C@]3(C)[C@H](CC=C4[C@H]5[C@](C(=O)NCCCO)(CC[C@@H](C)[C@@]5(C)O)CC[C@]43C)[C@@]2(C)CC[C@@H]1OC(C)=O`, the 50% inhibitory concentration (IC50) in the assay with A-375 was found to be 3.28 µM; in assay [1], 13.4 µM; in the assay on HepG2, 5.49 µM; in the assay with NCI-H446, 5.08 µM; in the assay with HeLa [2] it was 6.97 µM.

Turning to `CC(CO)NC(=O)[C@]12CC[C@@H](C)[C@@](C)(O)[C@H]1C1=CC[C@@H]3[C@@]4(C)CC[C@H](O)[C@@](C)(CO)[C@@H]4CC[C@@]3(C)[C@]1(C)CC2` (stereo partly specified), the IC50 in the assay with A-375 is 35.5 µM; in assay [1] it was more than 100 µM; in the assay with HepG2, 55.1 µM; in the assay on NCI-H446 it was 39.8 µM; in the assay on HeLa [2], 28.8 µM.

For `CC(=O)OCCNC(=O)[C@]12CC[C@@H](C)[C@@](C)(O)[C@H]1C1=CC[C@@H]3[C@@]4(C)CC[C@H](OC(C)=O)[C@@](C)(COC(C)=O)[C@@H]4CC[C@@]3(C)[C@]1(C)CC2`, the IC50 is 4.17 µM with A-375; 9.37 µM in assay [1]; 4.44 µM with HepG2; 18.6 µM in the assay on NCI-H446; 5.39 µM in the assay on HeLa [2].

As to `C[C@@H]1CC[C@]2(C(=O)Nc3ccccc3)CC[C@]3(C)C(=CC[C@@H]4[C@@]5(C)CC[C@H](O)[C@@](C)(CO)[C@@H]5CC[C@]43C)[C@@H]2[C@]1(C)O`, the IC50 in the assay on A-375 is 70.8 µM; in assay [1], more than 100 µM; with HepG2 it was 64.7 µM; in the assay on NCI-H446 it was 70.8 µM; in the assay with HeLa [2] it was 23.2 µM.

Consider `CC(=O)OC[C@@]1(C)[C@@H]2CC[C@]3(C)[C@H](CC=C4[C@H]5[C@](C(=O)O)(CC[C@@H](C)[C@@]5(C)O)CC[C@]43C)[C@@]2(C)CC[C@@H]1OC(C)=O`, for which the IC50 in the assay with A-375 was 11.4 µM; in [1], 23.2 µM; in the assay with HepG2, 6.85 µM; in the assay on NCI-H446 it was 7.11 µM; with HeLa [2], 13.1 µM.

As to `CC(=O)OCCCNC(=O)[C@]12CC[C@@H](C)[C@@](C)(O)[C@H]1C1=CC[C@@H]3[C@@]4(C)CC[C@H](OC(C)=O)[C@@](C)(COC(C)=O)[C@@H]4CC[C@@]3(C)[C@]1(C)CC2`, the IC50 in the assay with A-375 stood at 10.1 µM; in [1], 12 µM; in the assay with HepG2 it was 12 µM; with NCI-H446 it was 12.8 µM; in the assay with HeLa [2], 4.31 µM.

For `CC(=O)OCc1ccccc1NC(=O)[C@]12CC[C@@H](C)[C@@](C)(O)[C@H]1C1=CC[C@@H]3[C@@]4(C)CC[C@H](OC(C)=O)[C@@](C)(COC(C)=O)[C@@H]4CC[C@@]3(C)[C@]1(C)CC2`, the IC50 was 9.12 µM with A-375; 13.2 µM in assay [1]; 12.3 µM in the assay on HepG2; 69.7 µM in the assay with NCI-H446; 4.27 µM in the assay on HeLa [2].

`C[C@@H]1CC[C@]2(C(=O)NCCCO)CC[C@]3(C)C(=CC[C@@H]4[C@@]5(C)CC[C@H](O)[C@@](C)(CO)[C@@H]5CC[C@]43C)[C@@H]2[C@]1(C)O`: the IC50 in the assay on A-375 stood at 12.5 µM; in assay [1], 83.2 µM; with HepG2, 77.3 µM; in the assay on NCI-H446 it was 20.9 µM; in the assay on HeLa [2], 17.7 µM.

For `CC(=O)OCC(C)NC(=O)[C@]12CC[C@@H](C)[C@@](C)(O)[C@H]1C1=CC[C@@H]3[C@@]4(C)CC[C@H](OC(C)=O)[C@@](C)(COC(C)=O)[C@@H]4CC[C@@]3(C)[C@]1(C)CC2` (stereo partly specified), the IC50 in the assay with A-375 came out at 5.1 µM; in [1], 18.9 µM; in the assay with HepG2, 9.12 µM; in the assay with NCI-H446 it was 14.7 µM; with HeLa [2], 5.3 µM.

On to `C[C@@H]1CC[C@]2(C(=O)Nc3ccccc3CO)CC[C@]3(C)C(=CC[C@@H]4[C@@]5(C)CC[C@H](O)[C@@](C)(CO)[C@@H]5CC[C@]43C)[C@@H]2[C@]1(C)O`, for which the IC50 with A-375 is 19 µM; in assay [1], more than 100 µM; in the assay on HepG2, more than 100 µM; in the assay on NCI-H446 it was 14 µM; with HeLa [2], 12.3 µM.
